Results taken from PMC6893084 (Journal of thrombosis and haemostasis : JTH, 2019).
Values joined by “and” are separate entries in the source; they are usually repeats but may differ in a detail not shown here. Identical values can stand only once. Like-named read-outs stand apart in the source and are kept apart here.

Tests used:
SCI–FXIa complex = SCI–FXIa complex (Homo sapiens, UniProt P03951); assay: In vitro reversibility of SCI inhibition of FXIa by antidotes, S-2366 hydrolysis; assay type: biochemical; conditions: for restoration potency (EC50) / restoration yield (ΔY) of FXIa activity: FXIa inhibited by 2 μM of SCI, pH 7.4, 37 °C
Trypsin = assay: Chromogenic substrate hydrolysis assay, trypsin; assay type: biochemical, human
In short: (§1)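 Each purified human protease was tested against varying test compound levels under optimal conditions taken from the literature. A chromogenic substrate was used, except for FXIIIa, which used a fluorescence bisubstrate format. Protease activity versus concentration was fitted by non-linear regression to a logistic equation, giving IC50, efficacy (ΔY) and Hill slope.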

FXIa [1] = molecular target: T1, FXIa (Homo sapiens, UniProt P03951); assay: Direct inhibition of FXIa, S-2366 chromogenic substrate hydrolysis; assay type: biochemical
In short: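 Full-length wild-type purified human FXIa hydrolysing chromogenic substrate S-2366 in 20 mM Tris-HCl, pH 7.4, 37 °C, with varying test compound. Activity taken as the initial rate of absorbance increase at 405 nm. A logistic dose–response equation fitted to residual protease activity gave IC50, efficacy (ΔY) and Hill slope.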

rFXIa-FLABS1 = rFXIa-FLABS1 (Homo sapiens, UniProt P03951); assay type: biochemical
[2] = Thromboplastin-induced venous thrombosis model in rats; assay type: in vivo; conditions: 250 μg per rat
Chymotrypsin = assay: Chromogenic substrate hydrolysis assay, chymotrypsin; assay type: biochemical, human
In short: as §1

plasma = assay: Plasma clotting times in the presence of added FXI neutralizing antibody; assay type: biochemical; conditions: antibody 9 μg per 300 μL; SCI as high as 100 μM
In short: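 Plasma APTT was measured by a one-stage recalcification assay at 37 °C, with clotting initiated by CaCl2. Plasma contained FXI-neutralizing antibody at 9 μg per 300 μL, and test compound was varied over a wide concentration range.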

FXIa [3] = molecular target: T1, FXIa; assay: Competition between SCI and UFH, S-2366 hydrolysis assay; assay type: biochemical; conditions: UFH increased from 0 to 150 μM; pH 7.4, 37 °C
In short: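 Purified full-length human FXIa hydrolysing S-2366 in 20 mM Tris-HCl, pH 7.4, 37 °C, read as initial rate of absorbance rise at 405 nm. Inhibition curves were run with unfractionated heparin at 0, 5, 50 or 150 μM. Fitted to a logistic dose–response equation for IC50, ΔY and Hill slope.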

Thrombin [4] = molecular target: T2, Thrombin (Homo sapiens, UniProt P00734); assay: Chromogenic substrate hydrolysis assay, thrombin; assay type: biochemical
In short: as §1

DEGR-FXIa [5] = molecular target: T3, DEGR-FXIa (Homo sapiens, UniProt P03951); assay: Fluorescence titration, dansyl fluorescence of DEGR-FXIa; assay type: binding; conditions: pH 7.4, 37 °C
human whole blood [6] = assay: Thromboelastography; conditions: ex vivo
In short: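 Citrated human whole blood with varying levels of test compound or enoxaparin was recalcified with CaCl2 to start clotting. The cup oscillated through a 4° 45ˋ angle at 0.1 Hz. Reaction time (min), angle (deg), maximum amplitude and shear elastic modulus were recorded automatically.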

FXIa [7] = molecular target: T1, FXIa; assay: Fluorescence titration, intrinsic tryptophan fluorescence of FXIa; assay type: binding
human plasma [8] = assay: Prothrombin time; assay type: biochemical; conditions: even at 150 μM
In short: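 One-stage recalcification clotting assay of human plasma containing varying levels of test compound. Clotting was started with Thromboplastin-D and CaCl2 at 37 °C and time to clot recorded. Clotting time versus concentration was fitted with a quadratic equation to give the concentration that doubles clotting time.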

FVIIa/TF = FVIIa/TF (Homo sapiens, UniProt P08709); assay: Chromogenic substrate hydrolysis assay, FVIIa/TF; assay type: biochemical
In short: as §1

FXIa [9] = molecular target: T1, FXIa; assay: FXIa inhibition with sub-optimal chromogenic substrate Spectrozyme TH; assay type: biochemical
human whole blood [10] = assay: Hemostasis analysis; conditions: ex vivo
In short: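 Citrated human whole blood was spiked with varying levels of test compound or enoxaparin and recalcified with CaCl2. A cone was lowered into the blood, and tension from platelets attaching within the fibrin meshwork was recorded automatically as platelet contractile force, thrombin generation time and clot elastic modulus.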

FXIIa = FXIIa (Homo sapiens, UniProt P00748); assay: Chromogenic substrate hydrolysis assay, FXIIa; assay type: biochemical
In short: as §1

Rat tail bleeding = assay type: in vivo
DEGR-FXIa [11] = molecular target: T3, DEGR-FXIa; assay: Acrylamide quenching of dansyl fluorescence of DEGR-FXIa; assay type: binding; conditions: 2 μM SCI; acrylamide 0–800 mM
In short: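 Dansyl-labelled active-site-blocked human FXIa (DEGR-FXIa) in 20 mM Tris-HCl, pH 7.4, 37 °C. Acrylamide (0–800 mM) was added sequentially with or without a fixed level of test compound. Dansyl emission was recorded with excitation at 345 nm. Data were fitted to linear or quadratic Stern–Volmer equations.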

FXIa [12] = molecular target: T1, FXIa; assay: FXIa cleavage of macromolecular substrate FIX to FIXa; assay type: biochemical
[13] = system: human plasma deficient of antithrombin and heparin cofactor II; assay: Clotting of human plasma deficient of antithrombin or heparin cofactor II; assay type: biochemical; conditions: plasma deficient in antithrombin or heparin cofactor II
[14] = system: HT-29 colorectal cell line; conditions: HT-29, SCI as high as 100 μM; cited from earlier work
rFXIa-FLABS2 = rFXIa-FLABS2 (Homo sapiens, UniProt P03951, K547A/R548A/R550A); assay type: biochemical
Plasmin = Plasmin (Homo sapiens, UniProt P00747); assay: Chromogenic substrate hydrolysis assay, plasmin; assay type: biochemical
In short: as §1

FIXa = FIXa (Homo sapiens, UniProt P00740); assay: Chromogenic substrate hydrolysis assay, FIXa; assay type: biochemical
In short: as §1

Plasma Kallikrein = Plasma Kallikrein (Homo sapiens, UniProt P03952); assay: Chromogenic substrate hydrolysis assay, plasma kallikrein; assay type: biochemical
In short: as §1

FXIIIa = FXIIIa (Homo sapiens, UniProt P00488); assay: Fluorescence-based bisubstrate assay, FXIIIa; assay type: biochemical
In short: as §1

Mouse tail bleeding = assay type: in vivo; conditions: IV 35 μg/mouse SCI vs 300 μg enoxaparin
In short: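 Test compound or enoxaparin comparator was given IV, then the tail was transected. Blood loss (mg) and time to cessation of bleeding were measured, with n = 4–7 per group. Groups were compared by two-tailed t-tests with unequal variance.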

human plasma [15] = assay: Activated partial thromboplastin time; assay type: biochemical
rat plasma = assay: APTT of rat plasma; assay type: biochemical
Thrombin [16] = molecular target: T2, Thrombin; assay: Thrombin inhibition with sub-optimal chromogenic substrate S-2366; assay type: biochemical
rFXIa-FLWT = rFXIa-FLWT (Homo sapiens, UniProt P03951); assay: Direct inhibition of recombinant full-length wild type FXIa, S-2366 hydrolysis; assay type: biochemical; conditions: pH 7.4, 37 °C
[17] = FeCl3-induced arterial thrombosis model in rats; assay type: in vivo, rat
In short: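 Female Wistar rats (~250 g), under ketamine/xylazine with isoflurane maintenance. Test compound (250, 500 or 2000 μg/rat) or enoxaparin in PBS was infused into the tail vein. After 5 min, 10% FeCl3-soaked filter paper was applied to the exposed abdominal aorta between two sutures for 10 min. The clot matured 15 min, sutures were tightened, and thrombus wet and dry weights recorded.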

FXa = FXa (Homo sapiens, UniProt P00742); assay: Chromogenic substrate hydrolysis assay, FXa; assay type: biochemical
In short: as §1

[18] = molecular target: human, wild-type, full-length FXIa (Homo sapiens, UniProt P03951); assay: Michaelis-Menten kinetics of S-2366 hydrolysis by FXIa in the presence of SCI; assay type: biochemical; conditions: pH 7.4, 37 °C
Sequence of human, wild-type, full-length FXIa (P03951 388-625 limits assumed): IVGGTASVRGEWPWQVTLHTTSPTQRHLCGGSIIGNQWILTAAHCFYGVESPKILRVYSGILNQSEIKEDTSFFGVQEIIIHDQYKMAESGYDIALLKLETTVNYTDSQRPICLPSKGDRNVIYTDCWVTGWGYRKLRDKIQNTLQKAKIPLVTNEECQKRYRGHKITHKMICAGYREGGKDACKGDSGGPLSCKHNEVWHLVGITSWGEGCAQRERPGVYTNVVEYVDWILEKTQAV
Sequence of human, wild-type, full-length FXIa (P03951 19-387 limits assumed): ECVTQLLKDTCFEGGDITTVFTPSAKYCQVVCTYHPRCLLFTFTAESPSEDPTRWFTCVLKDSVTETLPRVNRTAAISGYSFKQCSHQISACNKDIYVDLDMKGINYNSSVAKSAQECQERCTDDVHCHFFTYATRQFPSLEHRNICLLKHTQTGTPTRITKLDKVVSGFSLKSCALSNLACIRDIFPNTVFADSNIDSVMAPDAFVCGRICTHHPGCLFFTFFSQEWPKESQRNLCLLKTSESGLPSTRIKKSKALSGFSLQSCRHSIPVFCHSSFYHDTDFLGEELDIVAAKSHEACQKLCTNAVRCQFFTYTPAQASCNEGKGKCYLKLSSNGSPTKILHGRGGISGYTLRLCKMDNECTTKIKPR

Sequence of SCI–FXIa complex (P03951 388-625 limits assumed): as the sequence (P03951 388-625 limits assumed) above
Sequence of SCI–FXIa complex (P03951 19-387 limits assumed): as the sequence (P03951 19-387 limits assumed) above
T1 sequence (P03951 388-625 limits assumed): as the sequence (P03951 388-625 limits assumed) above
T1 sequence (P03951 19-387 limits assumed): as the sequence (P03951 19-387 limits assumed) above
T3 sequence (P03951 388-625 limits assumed): as the sequence (P03951 388-625 limits assumed) above
T3 sequence (P03951 19-387 limits assumed): as the sequence (P03951 19-387 limits assumed) above
Sequence of rFXIa-FLABS2 (P03951 388-625 K547A/R548A/R550A limits assumed): as the sequence (P03951 388-625 limits assumed) above, with K160A, R161A, R163A counted along it
Sequence of rFXIa-FLABS2 (P03951 19-387 limits assumed): as the sequence (P03951 19-387 limits assumed) above
Sequence of rFXIa-FLABS1 (P03951 388-625 limits assumed): as the sequence (P03951 388-625 limits assumed) above
Sequence of FXa (P00742 235-488 limits assumed): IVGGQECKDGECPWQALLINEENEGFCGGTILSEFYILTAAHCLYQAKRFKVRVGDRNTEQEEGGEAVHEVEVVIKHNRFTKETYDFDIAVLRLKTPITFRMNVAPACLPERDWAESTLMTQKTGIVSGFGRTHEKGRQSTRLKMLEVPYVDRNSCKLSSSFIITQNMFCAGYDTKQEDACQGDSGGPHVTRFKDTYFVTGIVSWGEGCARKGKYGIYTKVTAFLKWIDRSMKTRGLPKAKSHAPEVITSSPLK
Sequence of FXa (P00742 41-179 partner limits assumed): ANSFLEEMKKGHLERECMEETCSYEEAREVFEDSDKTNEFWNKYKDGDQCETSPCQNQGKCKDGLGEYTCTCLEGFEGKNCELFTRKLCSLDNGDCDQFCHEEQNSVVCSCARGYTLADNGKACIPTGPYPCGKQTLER
Sequence of FXIIIa (P00488 39-732 limits assumed): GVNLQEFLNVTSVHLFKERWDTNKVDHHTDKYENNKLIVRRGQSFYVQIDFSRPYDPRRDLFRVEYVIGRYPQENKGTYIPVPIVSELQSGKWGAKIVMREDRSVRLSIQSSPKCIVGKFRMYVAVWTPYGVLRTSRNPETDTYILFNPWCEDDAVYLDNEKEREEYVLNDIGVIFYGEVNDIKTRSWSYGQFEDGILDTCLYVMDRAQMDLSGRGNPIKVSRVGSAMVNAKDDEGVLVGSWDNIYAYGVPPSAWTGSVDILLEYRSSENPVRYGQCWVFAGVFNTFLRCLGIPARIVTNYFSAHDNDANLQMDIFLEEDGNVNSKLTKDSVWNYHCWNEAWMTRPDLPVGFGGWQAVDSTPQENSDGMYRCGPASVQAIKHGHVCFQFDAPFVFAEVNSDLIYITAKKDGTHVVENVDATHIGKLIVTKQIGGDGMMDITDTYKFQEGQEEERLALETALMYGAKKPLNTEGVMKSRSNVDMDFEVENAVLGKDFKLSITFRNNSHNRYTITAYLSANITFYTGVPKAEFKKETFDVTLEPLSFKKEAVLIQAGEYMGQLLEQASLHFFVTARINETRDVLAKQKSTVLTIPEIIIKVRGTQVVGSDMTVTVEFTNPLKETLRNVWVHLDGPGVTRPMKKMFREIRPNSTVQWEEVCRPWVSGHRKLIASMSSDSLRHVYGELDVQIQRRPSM
Sequence of FIXa (P00740 227-461 limits assumed): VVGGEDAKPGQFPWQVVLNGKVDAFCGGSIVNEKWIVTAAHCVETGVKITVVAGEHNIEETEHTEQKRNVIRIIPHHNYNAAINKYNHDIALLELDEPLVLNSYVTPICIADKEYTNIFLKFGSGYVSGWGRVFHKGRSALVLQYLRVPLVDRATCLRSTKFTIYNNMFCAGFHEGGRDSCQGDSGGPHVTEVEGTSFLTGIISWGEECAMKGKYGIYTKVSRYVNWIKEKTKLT
Sequence of FIXa (P00740 47-191 partner limits assumed): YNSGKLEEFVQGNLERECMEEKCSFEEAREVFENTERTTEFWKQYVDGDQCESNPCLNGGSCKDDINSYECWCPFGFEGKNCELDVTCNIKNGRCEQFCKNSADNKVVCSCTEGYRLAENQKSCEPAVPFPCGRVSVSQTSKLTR

## O=S(=O)(O)OC[C@H]1O[C@@](COS(=O)(=O)O)(O[C@H]2O[C@H](COS(=O)(=O)O)[C@@H](OS(=O)(=O)O)[C@H](OS(=O)(=O)O)[C@H]2OS(=O)(=O)O)[C@@H](OS(=O)(=O)O)[C@@H]1OS(=O)(=O)O [SOS, sucrose octasulfate]
SCI–FXIa complex
  restoration potency (EC50): 750 µg/mL
  restoration yield (ΔY) of FXIa activity: ~ 39%

## polybrene
SCI–FXIa complex
  restoration potency (EC50): 0.4 µg/mL
  restoration yield (ΔY) of FXIa activity: ~ 88%

## protamine sulfate
SCI–FXIa complex
  restoration potency (EC50): 14.0 µg/mL
  restoration yield (ΔY) of FXIa activity: ~ 69%

## sulfated chiro-inositol [SCI]
Trypsin
  IC50: > 50 µM
FXIa [1]; FXIa inhibition
  potency relative to SPGG (better): ~ 2 fold and 2 fold
FXIa [1]; S-2366, pH 7.4, 37 °C
  efficacy of FXIa inhibition: 100%
FXIa [1]; full length, wild type, purified human FXIa, S-2366, pH 7.4, 37 °C
  IC50: 0.28 ± 0.01 µM
FXIa [1]; read-out: potency of FXIa inhibition
  IC50: 0.28 µM and ~0.28 µM
rFXIa-FLABS1
  potency relative to rFXIa-FLWT: essentially identical
rFXIa-FLABS1; full length FXIa missing A3 domain's HBS
  IC50: 3 ± 0.2 µM
[2]
  reduction of average dry weight of thrombus: 48%
  wet weight of thrombus less than PBS group: ~ 42%
[2]; n=13, PBS 38.61±3.56 mg
  wet weight of thrombus: 22.46 ± 1.14 mg
Chymotrypsin
  IC50: > 40 µM
plasma
  effect on plasma clotting times with FXI neutralizing antibody: did not significantly impact plasma clotting times
FXIa [3]
  increase of IC50 of FXIa inhibition with UFH: ~ 6 fold
Thrombin [4]
  IC50: > 40 µM
DEGR-FXIa [5]
  increase in dansyl fluorescence: 152%
DEGR-FXIa [5]; read-out: affinity (KD), dansyl fluorescence
  Kd: 0.025 µM
Human whole blood [6]
  effect on TEG parameters: increase time to initial fibrin formation, while decrease all other parameters
FXIa [7]; intrinsic fluorescence, pH 7.4, 37 °C
  Kd: 0.063 ± 0.011 µM
FXIa [7]; pH 7.4, 37 °C
  saturating increase in intrinsic fluorescence: 133%
FXIa [7]; spectrofluorometric titration
  stoichiometry of SCI binding to dimeric FXIa: 1.83±0.08
Human plasma [8]
  impact on the PT: minimal
FVIIa/TF
  IC50: > 50 µM
FXIa [9]
  inhibition of FXIa with Spectrozyme TH: potent inhibition
Human whole blood [10]
  effect on HAS parameters: reduced platelet contractile force and clot elastic modulus, whereas prolonged force onset time
FXIIa
  IC50: > 50 µM
Rat tail bleeding; 250 μg/rat IV, n=15, PBS 147±29 mg
  blood loss: 119 ± 41 mg
Rat tail bleeding; 250 μg/rat, PBS 13±4
  tail bleeding time: 14 ± 4 min
DEGR-FXIa [11]
  dansyl fluorescence of SCI–DEGR-FXIa complex on acrylamide addition: remained invariant
FXIa [12]
  inhibition of FXIa cleavage of FIX to FIXa: dose-dependently inhibited
[13]
  effect on APTT of serpin-deficient plasma: preferentially prolonged the APTT
SCI–FXIa complex; protamine as antidote
  reversibility with protamine: > 50%
[14]
  cellular toxicity (cell death): No significant adverse effect
rFXIa-FLABS2
  reduction in efficacy relative to rFXIa-FLWT: ~ 20%
  weaker inhibition relative to rFXIa-FLWT: ~ 5 fold
rFXIa-FLABS2; full length FXIa missing catalytic domain's HBS
  IC50: 20.7 ± 3.6 µM
Plasmin
  IC50: > 40 µM
FIXa
  IC50: > 65 µM
Plasma Kallikrein
  IC50: > 65 µM
FXIIIa
  IC50: > 90 µM
Mouse tail bleeding
  blood loss and bleeding time: much lower than that induced by enoxaparin
Maximum tolerated dose; 25 mg/animal, no bleeding or cellular toxicity
  highest dose studied relative to effective dose: > 100 fold
Maximum tolerated dose; rats, 5, 10 and 25 mg per animal IV, n=3/group, 7 days observation
  tolerability (mobility, weight loss, bleeding): well tolerated
Human plasma [15]
  concentration for 2-fold increase in APTT: 32.2 µM
Rat plasma
  effect on APTT of rat plasma: preferentially enhance APTT
Thrombin [16]
  inhibition of thrombin with S-2366: essentially no inhibition
rFXIa-FLWT
  IC50: 4.2 ± 0.6 µM
[17]; 250 μg per rat
  wet weight of thrombus lower than negative control (PBS): ~ 33%
[17]; 250 μg per rat, n=14, PBS 43.35±2.63 mg
  wet weight of thrombus: 28.85 ± 2.12 mg
[17]; 500 or 2000 μg/animal
  decrease of average dry thrombus weight vs PBS: 55–63%
  decrease of average wet thrombus weight vs PBS: 53–55%
FXa
  IC50: > 40 µM
[18]
  decrease of VMAX: ~ 4 fold
[18]; decreased from 52.1
  VMAX in the presence of SCI: 14.2 mAU/min
